Measurements taken from ChEMBL document CHEMBL3272290, “Contragestational agents. 1. Steroidal O-aryloximes” (J Med Chem, 1977).

Tested on: Rattus norvegicus
Assay: Antifertility activity in Wistar rat assessed as inhibition of preimplantive gestation by measuring resorptions at 40 mg/kg, po administered in days 9 to 12 of pregnancy measured on day 21
Assay type: functional
Parameters: scale not given: the % may be the effect or the level left
Method in brief: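 Groups of five pregnant female Wistar-derived rats dosed orally on days 9–12 of pregnancy, in sesame oil at 0.5 mL per 200 g body weight. Read-out was the percentage of resorptions.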

Row | Structure (SMILES) | Activity
1 | C#C[C@]1(O)CC[C@H]2[C@@H]3CCC4=C/C(=N/Oc5ccc([N+](=O)[O-])cc5)CC[C@@H]4[C@H]3CC[C@@]21C | 25%
2 | C[C@]12CC/C(=N\Oc3ccc([N+](=O)[O-])cc3)C[C@H]1CC[C@@H]1[C@@H]2CC[C@]2(C)[C@@H](O)CC[C@@H]12 | 10.9%
3 | C[C@]12CC[C@H]3[C@@H](CC[C@H]4C/C(=N/Oc5ccc([N+](=O)[O-])cc5[N+](=O)[O-])CC[C@@H]43)[C@@H]1CC[C@@H]2O | 16.4%
4 | C[C@]12CC[C@H]3[C@@H](CCC4=C/C(=N/Oc5ccccc5)CC[C@@H]43)[C@@H]1CC[C@@H]2O | 100%
5 | CC(=O)O[C@H]1CC[C@H]2[C@@H]3CC[C@H]4CC(=O)CC[C@]4(C)[C@H]3CC[C@]12C | 5%
6 | CC(=O)[C@H]1CC[C@H]2[C@@H]3CC[C@H]4C/C(=N/Oc5ccc([N+](=O)[O-])cc5)CC[C@]4(C)[C@H]3CC[C@]12C | 4%
7 | C[C@]12CC/C(=N\Oc3ccccc3)C[C@H]1CC[C@@H]1[C@@H]2CC[C@]2(C)[C@@H](O)CC[C@@H]12 | 11.9%
8 | C[C@]12CC/C(=N\Oc3ccc([N+](=O)[O-])cc3)C[C@@H]1CC[C@@H]1[C@@H]2CC[C@@]2(C)[C@H]1CCC21SCCS1 | 4%
9 | CC(=O)O[C@H]1CC[C@H]2[C@@H]3CC[C@H]4C/C(=N/Oc5ccccc5[N+](=O)[O-])CC[C@]4(C)[C@H]3CC[C@]12C | 4%
10 | C[C@]12CC[C@H]3[C@@H](CCC4=C/C(=N/Oc5ccccc5[N+](=O)[O-])CC[C@@H]43)[C@@H]1CC[C@@H]2O | 11.9%
11 | C[C@]12CC/C(=N\Oc3ccc(C#N)cc3)C[C@@H]1CC[C@@H]1[C@@H]2CC[C@]2(C)[C@@H](O)CC[C@@H]12 | 12.9%
12 | C#C[C@]1(O)CC[C@H]2[C@@H]3CC[C@H]4C/C(=N/Oc5ccc([N+](=O)[O-])cc5)CC[C@]4(C)[C@H]3CC[C@@]21C | 76.9%
13 | CC(=O)O[C@H]1CC[C@H]2[C@@H]3CC[C@H]4C/C(=N/Sc5ccc([N+](=O)[O-])cc5)CC[C@]4(C)[C@H]3CC[C@]12C | 7.5%
14 | C[C@]12CC/C(=N\OCc3ccc(Br)c(O)c3)C[C@@H]1CC[C@@H]1[C@@H]2CC[C@]2(C)[C@@H](O)CC[C@@H]12 | 8.8%
15 | C[C@]1(O)CC[C@H]2[C@@H]3CC[C@H]4C/C(=N/Oc5ccc([N+](=O)[O-])cc5[N+](=O)[O-])CC[C@@H]4[C@H]3CC[C@@]21C | 9.5%
16 | C[C@]12CC/C(=N\Oc3ccc(C(F)(F)F)cc3)C[C@@H]1CC[C@@H]1[C@@H]2CC[C@]2(C)[C@@H](O)CC[C@@H]12 | 4.8%
17 | C[C@]12CC/C(=N\Oc3ccc([N+](=O)[O-])cc3Cl)C[C@@H]1CC[C@@H]1[C@@H]2CC[C@]2(C)[C@@H](O)CC[C@@H]12 | 5.8%
18 | C[C@]12CC[C@H]3[C@@H](CCC4=C/C(=N/Oc5ccc([N+](=O)[O-])cc5)CC[C@@]43C)[C@@H]1CC[C@@H]2O | 93.8%
19 | C[C@]12CC/C(=N\Oc3ccc([N+](=O)[O-])cc3)C[C@@H]1CC[C@@H]1[C@@H]2CC[C@]2(C)[C@@H](N)CC[C@@H]12 | 2%
20 | CC(=O)O[C@H]1CC[C@H]2[C@@H]3CC[C@H]4C/C(=N/Nc5ccc([N+](=O)[O-])cc5)CC[C@]4(C)[C@H]3CC[C@]12C | 7.7%
21 | CC(=O)O[C@H]1CC[C@H]2[C@@H]3CC[C@H]4C/C(=N/Oc5ccc([N+](=O)[O-])cc5)C[C@H](C)[C@]4(C)[C@H]3CC[C@]12C | 5.8%
